Test results: ChEMBL document CHEMBL4715693, “Synthesis and antiviral properties of novel indole-based thiosemicarbazides and 4-thiazolidinones” (Bioorg Med Chem, 2016)
Values after ≈ are worked out from the molar mass of the structure shown.

What was measured:
Feline coronavirus = assay: Antiviral activity against Feline coronavirus infected in cat CRFK cells assessed as reduction in virus-induced cytopathic effect incubated for 3 to 6 days by light microscopic analysis; assay type: functional, organism-based; settings: Alphacoronavirus 1, CRFK
[1] = Cytotoxicity against human HeLa cells assessed as changes in cell morphology incubated for 3 to 6 days by light microscopic analysis; assay type: cell-based; settings: time 3-6 day
Summary of the method: (§1)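 Uninfected subconfluent cells (Vero or HeLa, as named) exposed to serial compound dilutions in parallel with the CPE assays, 37 °C, 3–6 days. Cell morphology examined by light microscopy; MCC = minimal concentration causing microscopically detectable changes in morphology.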

Sindbis virus = assay: Antiviral activity against Sindbis virus infected in African green monkey Vero cells assessed as reduction in virus-induced cytopathic effect incubated for 3 to 6 days by light microscopic analysis; assay type: functional, organism-based
Summary of the method: (§2)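 CPE reduction assay: virus and serial compound dilutions added together to subconfluent HeLa (vesicular stomatitis, Coxsackie B4, respiratory syncytial) or Vero (Coxsackie B4, Sindbis, Punta Toro) cultures. Incubated 3–6 days at 37 °C. […] Mean ± SEM of three independent tests.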

MT4 = assay: Cytotoxicity against human MT4 cells assessed as reduction in cell viability incubated for 3 to 6 days by MTS assay; assay type: cell-based; settings: time 3-6 day
Summary of the method: (§3)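 CRFK or MT4 cells were exposed to serial compound dilutions alongside the antiviral assays for 3–6 days at 37 °C.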

Coxsackievirus B4 [2] = assay: Antiviral activity against Human coxsackievirus B4 infected in African green monkey Vero cells assessed as reduction in virus-induced cytopathic effect incubated for 3 to 6 days by light microscopic analysis; assay type: functional, organism-based; settings: Enterovirus B; summary of the method: as §2
Felid alphaherpesvirus 1 = assay: Antiviral activity against Feline herpesvirus infected in cat CRFK cells assessed as reduction in virus-induced cytopathic effect incubated for 3 to 6 days by light microscopic analysis; assay type: functional, organism-based; settings: Felid alphaherpesvirus 1, CRFK
Vaccinia virus = assay: Antiviral activity against Vaccinia virus infected in human HEL cells assessed as reduction in virus-induced cytopathic effect incubated for 3 to 6 days by light microscopic analysis; assay type: functional, organism-based; settings: Orthopoxvirus vaccinia
Human respirovirus 3 = assay: Antiviral activity against Human parainfluenza virus 3 infected in African green monkey Vero cells assessed as reduction in virus-induced cytopathic effect incubated for 3 to 6 days by light microscopic analysis; assay type: functional, organism-based; settings: Human respirovirus 3, Vero
Influenza B virus = assay: Antiviral activity against influenza B virus infected in dog MDCK cells assessed as reduction in virus-induced cytopathic effect incubated for 3 to 6 days by light microscopic analysis; assay type: functional, organism-based
Summary of the method: (§4)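 MDCK cells, subconfluent, received influenza A or B virus together with serial compound dilutions. Incubated 3–6 days at 35 °C.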

[3] = system: Mammalian orthoreovirus 1; assay: Antiviral activity against Mammalian orthoreovirus 1 infected in African green monkey Vero cells assessed as reduction in virus-induced cytopathic effect incubated for 3 to 6 days by light microscopic analysis; assay type: functional, organism-based; settings: Mammalian orthoreovirus 1, Vero
[4] = Cytotoxicity against African green monkey Vero cells assessed as changes in cell morphology incubated for 3 to 6 days by light microscopy; assay type: cell-based; settings: chlorocebus sabaeus, time 3-6 day; summary of the method: as §1
[5] = system: Vesicular stomatitis virus; assay: Antiviral activity against Vesicular stomatitis virus infected in human HeLa cells assessed as reduction in virus-induced cytopathic effect incubated for 3 to 6 days by light microscopic analysis; assay type: functional, organism-based
Summary of the method: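 CPE reduction assay: virus and serial compound dilutions added together to subconfluent HeLa (vesicular stomatitis, Coxsackie B4, respiratory syncytial) or Vero (Coxsackie B4, Sindbis, Punta Toro) cultures. Incubated 3–6 days at 37 °C. Mean ± SEM of three independent tests.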

[6] = system: Human immunodeficiency virus 1; assay: Antiviral activity against Human immunodeficiency virus 1 infected in human MT4 cells assessed as reduction in virus-induced cytopathic effect incubated for 3 to 6 days by light microscopic analysis; assay type: functional, organism-based; settings: Human immunodeficiency virus 1, MT4
[7] = system: Human immunodeficiency virus 2; assay: Antiviral activity against Human immunodeficiency virus 2 infected in human MT4 cells assessed as reduction in virus-induced cytopathic effect incubated for 3 to 6 days by light microscopic analysis; assay type: functional, organism-based; settings: Human immunodeficiency virus 2, MT4
Human alphaherpesvirus 1 = assay: Antiviral activity against Herpes simplex virus 1 infected in human HEL cells assessed as reduction in virus-induced cytopathic effect incubated for 3 to 6 days by light microscopic analysis; assay type: functional, cell-based; settings: Human alphaherpesvirus 1, HEL
[8] = system: Respiratory syncytial virus; assay: Antiviral activity against Respiratory syncytial virus infected in human HeLa cells assessed as reduction in virus-induced cytopathic effect incubated for 3 to 6 days by light microscopic analysis; assay type: functional, organism-based; summary of the method: as §2
[9] = Cytotoxicity against human HEL cells assessed as changes in cell morphology incubated for 3 to 6 days by light microscopy; assay type: cell-based; settings: time 3-6 day
Summary of the method: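 Human embryonic lung fibroblasts incubated with serial compound dilutions alongside the antiviral assays, 37 °C, 3–6 days. Morphology inspected by light microscopy; minimal cytotoxic concentration taken as lowest concentration giving minimal morphological change.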

[10] = Cytotoxicity against dog MDCK cells assessed as changes in cell morphology incubated for 3 to 6 days by light microscopy; assay type: cell-based, Canis lupus familiaris; settings: time 3-6 day
Coxsackievirus B4 [11] = assay: Antiviral activity against Human coxsackievirus B4 infected in human HeLa cells assessed as reduction in virus-induced cytopathic effect incubated for 3 to 6 days by light microscopic analysis; assay type: functional, organism-based; settings: Enterovirus B; summary of the method: as §2
[12] = Cytotoxicity against cat CRFK cells assessed as reduction in cell viability incubated for 3 to 6 days by MTS assay; assay type: cell-based, Felis catus; settings: crfk, time 3-6 day; summary of the method: as §3
Human alphaherpesvirus 2 = assay: Antiviral activity against Herpes simplex virus 2 infected in human HEL cells assessed as reduction in virus-induced cytopathic effect incubated for 3 to 6 days by light microscopic analysis; assay type: functional, cell-based; settings: Human alphaherpesvirus 2, HEL
Punta Toro virus = assay: Antiviral activity against Punta Toro virus infected in African green monkey Vero cells assessed as reduction in virus-induced cytopathic effect incubated for 3 to 6 days by light microscopic analysis; assay type: functional, organism-based; summary of the method: as §2
Influenza A virus = assay: Antiviral activity against influenza A virus infected in dog MDCK cells assessed as reduction in virus-induced cytopathic effect incubated for 3 to 6 days by light microscopic analysis; assay type: functional, organism-based; summary of the method: as §4

Compound	EC50 (Feline coronavirus) [µg/mL]	EC50 (Sindbis virus) [µg/mL]	CC50 (MT4) [µg/mL]	EC50 (Coxsackievirus B4 [2])	EC50 (Felid alphaherpesvirus 1) [µg/mL]	EC50 (Vaccinia virus)	EC50 (Human respirovirus 3)	EC50 (Influenza B virus) [µg/mL]	EC50 [3]	MCC [4]	EC50 [5] [µg/mL]	EC50 [6] [µg/mL]	EC50 [7] [µg/mL]	EC50 (Human alphaherpesvirus 1) [µg/mL]	EC50 [8]	MCC [9]	EC50 (Coxsackievirus B4 [11])	CC50 [12] [µg/mL]	EC50 (Human alphaherpesvirus 2) [µg/mL]	EC50 (Punta Toro virus) [µg/mL]	further results
O=C(NNC(=S)NCCc1ccccc1)c1[nH]c2ccc(F)cc2c1-c1ccccc1	> 100	> 100	11 (≈ 25.4 µM)	> 100 µg/mL	> 100	> 100 µg/mL	> 100 µg/mL	> 100	> 100 µg/mL	10 µg/mL	> 100	> 100	> 100	> 100	> 100 µg/mL	10 µg/mL	> 100 µg/mL	1.9 (≈ 4.39 µM)	> 100	> 100	MCC [1]: 4 µg/mL; MCC [10]: 2 µg/mL; EC50 (Influenza A virus; Influenza A virus, MDCK): > 100 µg/mL
O=C(N/N=C1\SCC(=O)N1Cc1ccccc1)c1[nH]c2ccc(F)cc2c1-c1ccccc1	> 100	> 100	38 (≈ 82.9 µM)	> 100 µg/mL	> 100	> 100 µg/mL	> 100 µg/mL	> 100	> 100 µg/mL	≥ 10 µg/mL	> 100	> 100	> 100	> 100	> 100 µg/mL	> 10 µg/mL	> 100 µg/mL	> 100	> 100	> 100	EC50 (Influenza A virus; Influenza A virus, MDCK): > 100 µg/mL
C=CCN1C(=O)CS/C1=N\NC(=O)c1[nH]c2ccc(F)cc2c1-c1ccccc1	> 100	> 100	> 125	> 100 µg/mL	> 100	> 100 µg/mL	> 100 µg/mL	> 100	> 100 µg/mL	–	> 100	> 100	> 100	> 100	> 100 µg/mL	> 100 µg/mL	> 100 µg/mL	> 100	> 100	> 100	EC50 (Influenza A virus; Influenza A virus, MDCK): > 100 µg/mL
O=c1[nH]c(=O)n([C@H]2C[C@H](O)[C@@H](CO)O2)cc1/C=C/Br [BRIVUDINE]	–	–	–	–	–	22 µM	–	–	–	–	–	–	–	–	–	–	–	–	–	–	–
CCN1C(=O)CS/C1=N\NC(=O)c1[nH]c2ccc(F)cc2c1-c1ccccc1	> 100	> 100	> 125	> 100 µg/mL	> 100	> 100 µg/mL	> 100 µg/mL	> 100	> 100 µg/mL	20 µg/mL	> 100	> 100	> 100	> 100	> 100 µg/mL	> 100 µg/mL	> 100 µg/mL	> 100	> 100	> 100	EC50 (Influenza A virus; Influenza A virus, MDCK): > 100 µg/mL
NC(=O)c1ncn([C@@H]2O[C@H](CO)[C@@H](O)[C@H]2O)n1 [RIBAVIRIN]	–	–	–	> 250 µM	–	–	> 250 µM	–	> 250 µM	> 250 µM	–	–	–	–	15 µM	> 250 µM	61 µM	–	–	–	MCC [1]: > 250 µM; EC50 (Influenza A virus; mdck): 8.9 µM
CCCCNC(=S)NNC(=O)c1[nH]c2ccc(F)cc2c1-c1ccccc1	> 100	> 100	11 (≈ 28.6 µM)	> 100 µg/mL	> 100	> 100 µg/mL	> 100 µg/mL	> 100	> 100 µg/mL	10 µg/mL	> 100	> 100	> 100	> 100	> 100 µg/mL	> 10 µg/mL	> 100 µg/mL	1.4 (≈ 3.64 µM)	> 100	> 100	MCC [1]: 4 µg/mL; MCC [10]: 10 µg/mL; EC50 (Influenza A virus; Influenza A virus, MDCK): > 100 µg/mL
